Experimental data taken from ChEMBL document CHEMBL2202986, “Guaianolide sesquiterpene lactones, a source to discover agents that selectively inhibit acute myelogenous leukemia stem and progenitor cells” (J Med Chem, 2012).
Calls of active or inactive are those of the source.

Legend:
[1] = Cytotoxicity against human leukemia stem/progenitor cells assessed as viable CD34+ cells at 10 uM after 18 hrs by annexin-V labeling-based flow cytometry; assay type: functional, CD34+ cell
[2] = Cytotoxicity against human leukemia stem/progenitor cells assessed as cell viability at 5 uM after 18 hrs by annexin-V labeling-based flow cytometry; assay type: functional; details: in the assay text read “leukemia cells” for “leukemia stem/progenitor cells”, read-out: Activity
Outline: (§1)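 Primary leukemia cells from AML patient blood were treated for 18 h in serum-free IMDM, then stained with CD34-APC and CD38-PECy7 for 30 min. After washing in cold PBS, cells were labelled with Annexin-V–FITC/PI for 15 min at room temperature and read by flow cytometry. Viability of total and CD34⁺ cells was normalized to untreated controls (mean, SD).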

HL-60 = experiment: Cytotoxicity against human HL60 cells after 18 hrs by annexin-V labeling-based flow cytometry; assay type: functional, cell-based; details: HL-60, 18 h
[3] = Cytotoxicity against human leukemia stem/progenitor cells assessed as viable CD34+ cells at 5 uM after 18 hrs by annexin-V labeling-based flow cytometry; assay type: functional, CD34+ cell; outline: as §1
[4] = Cytotoxicity against human HL60/A cells after 18 hrs by annexin-V labeling-based flow cytometry; assay type: functional, cell-based
[5] = Cytotoxicity against human leukemia cells assessed as cell viability at 10 uM after 18 hrs by annexin-V labeling-based flow cytometry
[6] = Drug degradation at pH 7.4 assessed as release of PTL after 3 hrs; assay type: physicochemical; details: buffer, pH 7.4, 3 h
[7] = Half life in mouse at 100 mg/kg, iv; assay type: ADME, organism-based; parameters: dose 100 mg/kg, route intravenous; details: in vivo
Outline: (§2)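 Male Kunming mice (20 2 g), fasted 12 h before dosing with water available, given DMAMCL as an aqueous solution iv (n = 5). Blood was drawn from the orbital veins at set times. DMAMCL and MCL in plasma were measured, and parameters were derived by a noncompartmental model.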

[8] = Mean retention time (0 to t) in mouse at 150 mg/kg, po; assay type: ADME, organism-based; parameters: dose 150 mg/kg, route oral; details: in vivo
Outline: (§3)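 Male Kunming mice (20 2 g), fasted 12 h before dosing with water available, given DMAMCL as an aqueous solution po (n = 5). Blood was drawn from the orbital veins at set times. Plasma DMAMCL and MCL were followed, and parameters came from noncompartmental analysis.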

[9] = Induction of apoptosis in CD34+ leukemia stem/progenitor cells assessed as necrotic cells at 10 uM using annexin V/propidium iodide by flow cytometry; assay type: functional, Homo sapiens
Outline: (§4)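 Primary AML patient cells were exposed to 10 μM compound for 18 h in IMDM, then stained with CD34-APC/CD38-PECy7. Annexin-V–FITC/PI was added and incubated for 15 min at room temperature before flow cytometry. Quadrants were defined as Q1 necrotic, Q2 late apoptotic, Q3 early apoptotic and Q4 viable.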

[10] = Reduction in colony forming units of leukemia stem/progenitor cells at 5 uM after 15 to 20 days; assay type: functional, Homo sapiens
Outline: (§5)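 Mononuclear cells from AML patient […] were exposed to drug for 18 h in serum-free IMDM, then plated in triplicate in M3434 methylcellulose. Total colonies (CFC-Mix, CFC-GM, CFC-G, CFC-M, BFU-E) were scored by morphology after 15−20 days.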

[11] = AUC (0 to t) in mouse at 100 mg/kg, iv; assay type: ADME, organism-based; parameters: dose 100 mg/kg, route intravenous; details: plasma; outline: as §2
Mus musculus = experiment: Volume of distribution in mouse at 150 mg/kg, po; assay type: ADME, organism-based; parameters: dose 150 mg/kg, route oral; details: in vivo
Outline: (§6)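 Male Kunming mice (20 2 g) were fasted 12 h with water available. An aqueous solution was dosed po (150 mg/kg) or iv (100 mg/kg), n = 5 per route. Blood was drawn from the orbital veins at set times to measure DMAMCL and released MCL. Parameters come from a noncompartmental model and are given as mean with SD.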

[12] = Cmax in mouse at 100 mg/kg, iv; assay type: ADME, organism-based; parameters: dose 100 mg/kg, route intravenous; details: in vivo; outline: as §2
[13] = Reduction in colony forming units of leukemia stem/progenitor cells at 10 uM after 15 to 20 days; assay type: functional, Homo sapiens; outline: as §5
[14] = Mean retention time (0 to t) in mouse at 100 mg/kg, iv; assay type: ADME, organism-based; parameters: dose 100 mg/kg, route intravenous; details: in vivo; outline: as §2
[15] = Cytotoxicity against human CD34+ hematopioetic stem cells at 5 uM by immunostaining method; assay type: cell-based
Outline: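 Mononuclear cells were Ficoll-isolated from umbilical cord blood of a normal donor, cryopreserved, then rested in serum-free IMDM for 1 h. Cells were treated for 18 h in IMDM, stained with CD34-APC for 30 min, and labelled with Annexin-V–FITC/PI for 15 min at room temperature. Read by flow cytometry, normalized to vehicle, done in triplicate.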

[16] = Mean retention time (0 to infinity) in mouse at 100 mg/kg, iv; assay type: ADME, organism-based; parameters: dose 100 mg/kg, route intravenous; details: in vivo; outline: as §2
[17] = Cytotoxicity against human leukemia stem/progenitor cells assessed as viable CD34+CD38- cells at 10 uM after 18 hrs by annexin-V labeling-based flow cytometry relative to control; assay type: functional
[18] = Induction of apoptosis in CD34+ leukemia stem/progenitor cells assessed as late apoptotic cells at 10 uM using annexin V/propidium iodide by flow cytometry; assay type: functional, Homo sapiens; outline: as §4
[19] = Total clearance in mouse at 150 mg/kg, po; assay type: ADME, organism-based; parameters: dose 150 mg/kg, route oral; details: in vivo; outline: as §3
[20] = Induction of apoptosis in CD34+ leukemia stem/progenitor cells assessed as early apoptotic cells at 10 uM using annexin V/propidium iodide by flow cytometry; assay type: functional, Homo sapiens; outline: as §4
[21] = Total clearance in mouse at 100 mg/kg, iv; assay type: ADME, organism-based; parameters: dose 100 mg/kg, route intravenous; details: in vivo; outline: as §2
[22] = Cmax in mouse at 150 mg/kg, po; assay type: ADME, organism-based; parameters: dose 150 mg/kg, route oral; details: in vivo; outline: as §3
[23] = Mean retention time (0 to infinity) in mouse at 150 mg/kg, po; assay type: ADME, organism-based; parameters: dose 150 mg/kg, route oral; details: in vivo; outline: as §3
[24] = Half life in mouse at 150 mg/kg, po; assay type: ADME, organism-based; parameters: dose 150 mg/kg, route oral; details: in vivo; outline: as §3
[25] = AUC (0 to infinity) in mouse at 100 mg/kg, iv; assay type: ADME, organism-based; parameters: time infinity, dose 100 mg/kg, route intravenous; details: plasma; outline: as §2
Homo sapiens = experiment: Antitumor activity against human leukemia stem/progenitor cells xenografted in NOD/SCID mouse assessed as reduction of CD45+CD33+ cells in spleen compound pretreated for 18 hrs before grafting process measured after 8 weeks; assay type: functional, tissue-based
Outline: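 Fresh primary AML patient cells were exposed for 18 h to saline or compound. Equal numbers of surviving cells were then injected iv into NOD/SCID mice. After 8 weeks the mice were sacrificed, and the spleen CD33⁺CD45⁺ human cells were quantified by flow cytometry, with each animal analysed individually.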

[26] = Induction of apoptosis in CD34+ leukemia stem/progenitor cells assessed as viable cells at 10 uM using annexin V/propidium iodide by flow cytometry; assay type: functional; details: Homo sapiens; read-out: Activity; outline: as §4
[27] = AUC (0 to infinity) in mouse at 150 mg/kg, po; assay type: ADME, organism-based; parameters: dose 150 mg/kg, route oral, time infinity; details: plasma; outline: as §3
[28] = Volume of distribution in mouse at 100 mg/kg, iv; assay type: ADME, organism-based; parameters: dose 100 mg/kg, route intravenous; details: in vivo; outline: as §6
[29] = AUC (0 to t) in mouse at 150 mg/kg, po; assay type: ADME, organism-based; parameters: dose 150 mg/kg, route oral; details: plasma; outline: as §3
[30] = Cytotoxicity against human leukemia stem/progenitor cells assessed as viable CD34+ cells at 10 uM after 18 hrs by annexin-V labeling-based flow cytometry relative to control; assay type: functional, CD34+ cell
[31] = Tmax in mouse at 150 mg/kg, po; assay type: ADME, organism-based; parameters: dose 150 mg/kg, route oral; details: in vivo; outline: as §3

C=C1CC[C@H]2C(=C)C(=O)O[C@@H]2[C@]2(O)[C@@H]1CC[C@@H]2C
Activity [1]: 44.5% | viability at 5 µM [2]: 70.7% | IC50 (HL-60): 4.5 µM | Activity [3]: 67.9% | IC50 [4]: 6.4 µM | viability at 10 µM [5]: 49.7%

C=C1C(=O)O[C@@H]2/C=C(\C)CC/C=C(\C)CC[C@@H]12 [COSTUNOLIDE]
Activity [1]: 7.5% | viability at 5 µM [2]: 25.8% | IC50 (HL-60): 7.7 µM | Activity [3]: 18.8% | IC50 [4]: 5.8 µM | viability at 10 µM [5]: 13.4%

C=C1CCOC1=O [TULIPALINE A]
IC50 (HL-60): 35 µM | IC50 [4]: 28.8 µM

CCCCC/C=C/C=C/C(=O)N1CCCC1 [SARMENTINE]
IC50 (HL-60): > 50 µM | IC50 [4]: > 50 µM

C=C1C(=O)O[C@@H]2C=C(CCC(C)=O)[C@@H](C)CC[C@@H]12
Activity [1]: 70.9% | viability at 5 µM [2]: 83.2% | IC50 (HL-60): > 50 µM | Activity [3]: 81.5% | IC50 [4]: > 50 µM | viability at 10 µM [5]: 72%

C/C1=C\CC[C@@]2(C)O[C@@H]2[C@H]2OC(=O)[C@@H](Cn3cc(-c4cccc(N)c4)nn3)[C@@H]2CC1
IC50 (HL-60): > 50 µM | IC50 [4]: > 100 µM | Drug degradation [6]: Not Active

C=C1C(=O)O[C@@H]2[C@@H]3[C@@H](CC[C@@]3(C)O)C(=C)CC[C@@H]12
Activity [1]: 22.6% | viability at 5 µM [2]: 61.6% | IC50 (HL-60): 9.4 µM | Activity [3]: 53.7% | IC50 [4]: 9.9 µM | viability at 10 µM [5]: 30.6%

CC1=C2CC[C@@](C)(O)[C@@H]2[C@H]2OC(=O)[C@@H](CN=[N+]=[N-])[C@@H]2CC1
Activity [1]: 11.2% | viability at 5 µM [2]: 64.3% | IC50 (HL-60): 6.2 µM | Activity [3]: 26.3% | IC50 [4]: 6.7 µM | viability at 10 µM [5]: 53.1%

C=C1CC[C@@H]2[C@](C)(CO)[C@H](O)CC[C@@]2(C)[C@@H]1C/C=C1/C(=O)OC[C@H]1O [ANDROGRAPHOLIDE]
IC50 (HL-60): 27 µM | IC50 [4]: 23.3 µM

C/C1=C\CC[C@@]2(C)O[C@@H]2[C@H]2OC(=O)[C@@H](Cn3cc(CO)nn3)[C@@H]2CC1
IC50 (HL-60): > 50 µM | IC50 [4]: > 100 µM | Drug degradation [6]: Not Active

C=C1C(=O)O[C@H]2[C@H]1CCC(C)=C1CC[C@@](C)(O)[C@@H]12 [MICHELIOLIDE]
half-life [7]: 12.7 h | MRT last [8]: 7.59 h | Activity [9]: 0.127% | CFU [10]: 4.5 | AUC(0-t) [11]: 5490 ng·h/mL | Vd (Mus musculus): 265.27 L/kg | Cmax [12]: 10700 ng/mL | Activity [1]: 2.3% | CFU [13]: 0 | MRT last [14]: 1.49 h | viability at 5 µM [2]: 11.7% | Activity [15]: Non-toxic | MRT inf [16]: 6.34 h | fold change (FC) [17]: 5.3 | IC50 (HL-60): 5.5 µM | Activity [3]: 4.2% | Activity [18]: 69.4% | IC50 [4]: 6.2 µM | CL/F [19]: 376 mL/min/kg | viability at 10 µM [5]: 8.4% | Activity [20]: 24.2% | clearance [21]: 288 mL/min/kg | Cmax [22]: 2610 ng/mL | MRT inf [23]: 8.28 h | half-life [24]: 7.92 h | AUC(0-inf) [25]: 5850 ng·h/mL | Activity (Homo sapiens): Active | viability at 10 µM [26]: 1.42% | AUC(0-inf) [27]: 6720 ng·h/mL | Vd [28]: 533 L/kg | AUC(0-t) [29]: 6630 ng·h/mL | fold change (FC) [30]: 3.2 | Tmax [31]: 0.36 h

C=C1C(=O)O[C@@H]2[C@@H]3[C@@H](CC[C@@]3(C)O)[C@](C)(OC)CC[C@@H]12
Activity [1]: 76.3% | viability at 5 µM [2]: 96.5% | IC50 (HL-60): 9.4 µM | Activity [3]: 95.8% | IC50 [4]: 11.2 µM | viability at 10 µM [5]: 75.2%
